Laboratory results published in ChEMBL document CHEMBL5634209, “Computational design, synthesis, and assessment of 3-(4-(4-(1,3,4-oxadiazol-2-yl)-1H-imidazol-2-yl)phenyl)-1,2,4-oxadiazole derivatives as effective epidermal growth factor receptor inhibitors: a prospective strategy for anticancer therapy” (RSC Med Chem, 2024).
One block for each compound: values may come before it.

Legend:
[1] = target: Epidermal growth factor receptor (Homo sapiens, UniProt P00533); test: Inhibition of wild type EGFR (unknown origin) incubated for 40 mins by Kinase Glo Max reagent based luminescence analysis
[2] = Selectivity index, ratio of IC50 for cytotoxicity against African green monkey Vero cells to IC50 for antiproliferative activity against human PC-3 cells; format: toxicity, cell-based; details: Vero cells versus PC-3 cells, read-out: Ratio IC50
PC-3 = test: Antiproliferative activity against human PC-3 cells assessed as reduction in cell viability measured after 48 hrs by MTT assay; format: functional, cell-based; details: PC-3, 48 h
In short: (§1)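 Cells were grown at 37 °C in 5% CO2 in medium with 10% FBS: RPMI-1640 for A549, DU-145 and HepG2, and DMEM/F12 for PC-3. They were seeded at 5×10^3/well. At 70–80% confluence they were exposed to a concentration range diluted from a 60 mM DMSO stock for 48 h at 37 °C, with 0.1% DMSO as vehicle. MTT 5 mg/mL stock was added for 4 h, formazan dissolved in DMSO, A570 read, and % inhibition calculated against control. IC50 was taken from the concentration series.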

[3] = Selectivity index, ratio of IC50 for cytotoxicity against African green monkey Vero cells to IC50 for antiproliferative activity against human DU-145 cells; format: toxicity, cell-based; details: Vero cells versus DU-145 cells, read-out: Ratio IC50
HepG2 [4] = test: Antiproliferative activity against human HepG2 cells assessed as reduction in cell viability measured after 48 hrs by MTT assay; format: functional, cell-based; details: HepG2, 48 h; in short: as §1
[5] = Selectivity index, ratio of IC50 for cytotoxicity against African green monkey Vero cells to IC50 for antiproliferative activity against human HepG2 cells; format: toxicity, cell-based; details: Vero cells versus HepG2 cells, read-out: Ratio IC50
[6] = target: Epidermal growth factor receptor (Homo sapiens, UniProt P00533, T790M); test: Inhibition of EGFR T790M mutant (unknown origin) incubated for 40 mins by Kinase Glo Max reagent based luminescence analysis
A549 = test: Antiproliferative activity against human A549 cells assessed as reduction in cell viability measured after 48 hrs by MTT assay; format: functional, cell-based; details: A549, 48 h; in short: as §1
DU-145 = test: Antiproliferative activity against human DU-145 cells assessed as reduction in cell viability measured after 48 hrs by MTT assay; format: functional, cell-based; details: DU-145, 48 h; in short: as §1
[7] = Selectivity index, ratio of IC50 for cytotoxicity against African green monkey Vero cells to IC50 for antiproliferative activity against human A549 cells; format: toxicity, cell-based; details: Vero cells versus A549 cells, read-out: Ratio IC50
[8] = Cytotoxicity against African green monkey Vero cells assessed as reduction in cell viability measured after 48 hrs by MTT assay; format: toxicity, cell-based; details: African green monkey (Chlorocebus sabaeus)
HepG2 [9] = test: Induction of cell cycle arrest in human HepG2 cells assessed as accumulation of cells at S phase at […] incubated for 24 hrs by propidium iodide staining based flow cytometry (reference value: 46.98%); format: functional; details: dose 0.22 µM
HepG2 [10] = test: Induction of cell cycle arrest in human HepG2 cells assessed as accumulation of cells at S phase at 0.44 uM incubated for 24 hrs by propidium iodide staining based flow cytometry (reference value: 46.98%); format: functional
In short: (§2)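 HepG2 cells were seeded, incubated overnight at 37 °C and, at 70–80% confluence, treated 24 h with 0.11, 0.22 or 0.44 µM in fresh medium; untreated cells served as control. Cells were then digested, washed in PBS and fixed in pre-cooled 75% ethanol at 4 °C for over 18 h. Staining used propidium iodide 50 µg/mL plus RNase 50 µg/mL for 30 min at 37 °C, and DNA content was read by flow cytometry.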

HepG2 [11] = test: Induction of cell cycle arrest in human HepG2 cells assessed as accumulation of cell debris at 0.11 uM incubated for 24 hrs by propidium iodide staining based flow cytometry (reference value: 0.12%); format: functional; in short: as §2
HepG2 [12] = test: Induction of apoptosis in human HepG2 cells assessed as viable cells at […] incubated for 24 hrs by AnnexinV-FITC/PI staining based flow cytometry (reference value: 96.94%); format: functional; details: dose 0.22 µM, read-out: Activity
HepG2 [13] = test: Induction of cell cycle arrest in human HepG2 cells assessed as accumulation of cells at G0/G1 phase at 0.44 uM incubated for 24 hrs by propidium iodide staining based flow cytometry (reference value: 35.61%); format: functional; in short: as §2
HepG2 [14] = test: Induction of apoptosis in human HepG2 cells assessed as late apoptotic cells at […] incubated for 24 hrs by AnnexinV-FITC/PI staining based flow cytometry (reference value: 0.032%); format: functional; details: dose 0.22 µM
HepG2 [15] = test: Induction of cell cycle arrest in human HepG2 cells assessed as accumulation of cells at G2/M phase at 0.44 uM incubated for 24 hrs by propidium iodide staining based flow cytometry (reference value: 18.81%); format: functional; in short: as §2
HepG2 [16] = test: Induction of apoptosis in human HepG2 cells assessed as necrotic cells at […] incubated for 24 hrs by AnnexinV-FITC/PI staining based flow cytometry (reference value: 0.12%); format: functional; details: dose 0.22 µM
HepG2 [17] = test: Induction of cell cycle arrest in human HepG2 cells assessed as accumulation of cells at G0/G1 phase at 0.11 uM incubated for 24 hrs by propidium iodide staining based flow cytometry (reference value: 35.61%); format: functional; in short: as §2
HepG2 [18] = test: Induction of apoptosis in human HepG2 cells assessed as late apoptotic cells at 0.44 uM incubated for 24 hrs by AnnexinV-FITC/PI staining based flow cytometry (reference value: 0.032%); format: functional
HepG2 [19] = test: Induction of apoptosis in human HepG2 cells assessed as viable cells at 0.44 uM incubated for 24 hrs by AnnexinV-FITC/PI staining based flow cytometry (reference value: 96.94%); format: functional; details: read-out: Activity
HepG2 [20] = test: Induction of apoptosis in human HepG2 cells assessed as early apoptotic cells at 0.11 uM incubated for 24 hrs by AnnexinV-FITC/PI staining based flow cytometry (reference value: 2.91%); format: functional
HepG2 [21] = test: Induction of cell cycle arrest in human HepG2 cells assessed as accumulation of cell debris at […] incubated for 24 hrs by propidium iodide staining based flow cytometry (reference value: 0.12%); format: functional; details: dose 0.22 µM
HepG2 [22] = test: Induction of apoptosis in human HepG2 cells assessed as early apoptotic cells at 0.44 uM incubated for 24 hrs by AnnexinV-FITC/PI staining based flow cytometry (reference value: 2.91%); format: functional
HepG2 [23] = test: Induction of cell cycle arrest in human HepG2 cells assessed as accumulation of cells at G0/G1 phase at […] incubated for 24 hrs by propidium iodide staining based flow cytometry (reference value: 35.61%); format: functional; details: dose 0.22 µM
HepG2 [24] = test: Induction of apoptosis in human HepG2 cells assessed as necrotic cells at 0.11 uM incubated for 24 hrs by AnnexinV-FITC/PI staining based flow cytometry (reference value: 0.12%); format: functional
HepG2 [25] = test: Induction of cell cycle arrest in human HepG2 cells assessed as accumulation of cells at G2/M phase at […] incubated for 24 hrs by propidium iodide staining based flow cytometry (reference value: 18.81%); format: functional; details: dose 0.22 µM
HepG2 [26] = test: Induction of cell cycle arrest in human HepG2 cells assessed as accumulation of cells at G2/M phase at 0.11 uM incubated for 24 hrs by propidium iodide staining based flow cytometry (reference value: 18.81%); format: functional; in short: as §2
HepG2 [27] = test: Induction of apoptosis in human HepG2 cells assessed as viable cells at 0.11 uM incubated for 24 hrs by AnnexinV-FITC/PI staining based flow cytometry (reference value: 96.94%); format: functional; details: read-out: Activity
HepG2 [28] = test: Induction of apoptosis in human HepG2 cells assessed as necrotic cells at 0.44 uM incubated for 24 hrs by AnnexinV-FITC/PI staining based flow cytometry (reference value: 0.12%); format: functional
HepG2 [29] = test: Induction of cell cycle arrest in human HepG2 cells assessed as accumulation of cells at S phase at 0.11 uM incubated for 24 hrs by propidium iodide staining based flow cytometry (reference value: 46.98%); format: functional; in short: as §2
HepG2 [30] = test: Induction of apoptosis in human HepG2 cells assessed as late apoptotic cells at 0.11 uM incubated for 24 hrs by AnnexinV-FITC/PI staining based flow cytometry (reference value: 0.032%); format: functional
HepG2 [31] = test: Induction of apoptosis in human HepG2 cells assessed as early apoptotic cells at […] incubated for 24 hrs by AnnexinV-FITC/PI staining based flow cytometry (reference value: 2.91%); format: functional; details: dose 0.22 µM
HepG2 [32] = test: Induction of cell cycle arrest in human HepG2 cells assessed as accumulation of cell debris at 0.44 uM incubated for 24 hrs by propidium iodide staining based flow cytometry (reference value: 0.12%); format: functional; in short: as §2

Epidermal growth factor receptor (Homo sapiens, UniProt P00533, T790M), sequence (P00533 25-1210 T790M limits assumed): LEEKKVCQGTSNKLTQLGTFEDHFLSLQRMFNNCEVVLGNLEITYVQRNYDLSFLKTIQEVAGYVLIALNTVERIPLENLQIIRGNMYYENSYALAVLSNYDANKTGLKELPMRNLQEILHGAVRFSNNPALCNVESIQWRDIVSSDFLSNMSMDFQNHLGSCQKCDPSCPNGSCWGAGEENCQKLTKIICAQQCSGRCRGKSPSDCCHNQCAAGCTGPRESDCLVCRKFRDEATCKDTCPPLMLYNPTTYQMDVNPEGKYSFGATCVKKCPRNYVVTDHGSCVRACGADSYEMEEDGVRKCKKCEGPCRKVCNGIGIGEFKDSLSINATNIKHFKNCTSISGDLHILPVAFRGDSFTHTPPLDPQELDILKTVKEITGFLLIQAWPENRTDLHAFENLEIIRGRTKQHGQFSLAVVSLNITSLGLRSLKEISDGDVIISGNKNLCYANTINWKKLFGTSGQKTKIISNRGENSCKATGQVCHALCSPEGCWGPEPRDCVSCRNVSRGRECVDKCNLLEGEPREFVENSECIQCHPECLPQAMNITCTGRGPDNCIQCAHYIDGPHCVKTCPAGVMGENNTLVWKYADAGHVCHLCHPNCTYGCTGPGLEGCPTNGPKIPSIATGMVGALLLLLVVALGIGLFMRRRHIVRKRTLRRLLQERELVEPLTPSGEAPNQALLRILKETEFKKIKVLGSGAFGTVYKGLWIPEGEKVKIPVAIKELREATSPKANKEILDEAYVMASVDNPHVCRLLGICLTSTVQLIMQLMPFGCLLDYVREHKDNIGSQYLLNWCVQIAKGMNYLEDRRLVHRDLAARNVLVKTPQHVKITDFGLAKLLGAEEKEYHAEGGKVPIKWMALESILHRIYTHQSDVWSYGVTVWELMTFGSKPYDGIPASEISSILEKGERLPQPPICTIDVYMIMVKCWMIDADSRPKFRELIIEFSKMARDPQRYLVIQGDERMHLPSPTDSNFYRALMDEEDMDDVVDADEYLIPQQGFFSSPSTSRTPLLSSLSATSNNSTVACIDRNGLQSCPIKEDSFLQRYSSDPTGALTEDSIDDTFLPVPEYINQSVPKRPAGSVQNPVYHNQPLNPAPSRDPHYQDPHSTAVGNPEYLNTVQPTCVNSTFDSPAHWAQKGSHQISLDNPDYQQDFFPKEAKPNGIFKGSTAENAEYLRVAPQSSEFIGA
Epidermal growth factor receptor (Homo sapiens, UniProt P00533), sequence (P00533 whole entry): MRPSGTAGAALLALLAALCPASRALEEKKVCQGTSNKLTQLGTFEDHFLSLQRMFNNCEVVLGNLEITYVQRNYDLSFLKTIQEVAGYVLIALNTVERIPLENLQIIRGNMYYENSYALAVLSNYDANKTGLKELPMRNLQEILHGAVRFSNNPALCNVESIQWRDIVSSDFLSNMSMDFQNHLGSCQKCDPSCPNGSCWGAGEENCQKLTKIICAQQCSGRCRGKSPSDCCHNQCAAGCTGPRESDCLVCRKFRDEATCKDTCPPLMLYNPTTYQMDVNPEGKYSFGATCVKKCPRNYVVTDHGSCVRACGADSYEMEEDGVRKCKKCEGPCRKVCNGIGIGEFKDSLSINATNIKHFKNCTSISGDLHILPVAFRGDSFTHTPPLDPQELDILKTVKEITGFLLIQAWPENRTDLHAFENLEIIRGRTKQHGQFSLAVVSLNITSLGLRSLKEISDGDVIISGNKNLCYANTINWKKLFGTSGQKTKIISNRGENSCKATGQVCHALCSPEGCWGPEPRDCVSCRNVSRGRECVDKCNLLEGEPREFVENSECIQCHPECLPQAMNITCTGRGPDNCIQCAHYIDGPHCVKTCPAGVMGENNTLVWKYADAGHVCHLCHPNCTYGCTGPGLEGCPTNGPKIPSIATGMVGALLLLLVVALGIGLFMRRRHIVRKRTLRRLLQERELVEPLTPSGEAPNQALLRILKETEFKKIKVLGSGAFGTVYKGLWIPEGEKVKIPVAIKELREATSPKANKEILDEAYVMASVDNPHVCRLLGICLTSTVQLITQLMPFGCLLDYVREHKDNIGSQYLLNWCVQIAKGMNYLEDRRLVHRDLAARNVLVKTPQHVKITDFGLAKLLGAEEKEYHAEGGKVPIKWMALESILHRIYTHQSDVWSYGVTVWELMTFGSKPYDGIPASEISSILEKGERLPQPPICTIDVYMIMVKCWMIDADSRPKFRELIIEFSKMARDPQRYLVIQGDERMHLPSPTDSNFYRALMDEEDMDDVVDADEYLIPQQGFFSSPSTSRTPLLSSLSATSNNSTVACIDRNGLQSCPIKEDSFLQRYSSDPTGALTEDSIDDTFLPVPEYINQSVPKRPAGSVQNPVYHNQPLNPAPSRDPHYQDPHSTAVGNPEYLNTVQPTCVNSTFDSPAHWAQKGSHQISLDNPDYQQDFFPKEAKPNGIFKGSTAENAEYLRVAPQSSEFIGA

SMILES: CN(C)c1ccc(-c2nc(-c3ccc(-c4nc(-c5nnc(-c6ccncc6)o5)c[nH]4)cc3)no2)cc1
selectivity ratio [2]: 7.3
IC50 (PC-3): 2190 nM
selectivity ratio [3]: 6.42
IC50 (HepG2 [4]): 1780 nM
selectivity ratio [5]: 9.03
IC50 (A549): 1980 nM
IC50 (DU-145): 2490 nM
selectivity ratio [7]: 8.08
IC50 at 48 h [8]: > 16000 nM

SMILES: Brc1ccc(-c2nc(-c3ccc(-c4nc(-c5nnc(-c6ccncc6)o5)c[nH]4)cc3)no2)cc1
selectivity ratio [2]: 5.34
IC50 (PC-3): 3470 nM
selectivity ratio [3]: 4.7
IC50 (HepG2 [4]): 3760 nM
selectivity ratio [5]: 5.31
IC50 (A549): 2680 nM
IC50 (DU-145): 4250 nM
selectivity ratio [7]: 7.46
IC50 at 48 h [8]: > 20000 nM

SMILES: Cc1ccc(-c2nc(-c3ccc(-c4nc(-c5nnc(-c6ccncc6)o5)c[nH]4)cc3)no2)cc1
selectivity ratio [2]: 8.02
IC50 (PC-3): 1870 nM
selectivity ratio [3]: 6.41
IC50 (HepG2 [4]): 2120 nM
selectivity ratio [5]: 7.1
IC50 (A549): 2030 nM
IC50 (DU-145): 2340 nM
selectivity ratio [7]: 7.38
IC50 at 48 h [8]: > 15000 nM

Compounds with a lower IC50 (PC-3), results first:

IC50 [1]: 958 nM
IC50 (PC-3): 1290 nM
IC50 (HepG2 [4]): 1240 nM
IC50 [6]: 1190 nM
IC50 (A549): 1100 nM
IC50 (DU-145): 1740 nM
SMILES: COc1ccc(-c2nc(-c3ccc(-c4nc(-c5nnc(-c6ccncc6)o5)c[nH]4)cc3)no2)cc1
selectivity ratio [2]: 12.4
selectivity ratio [3]: 9.2
selectivity ratio [5]: 12.9
selectivity ratio [7]: 14.5
IC50 at 48 h [8]: > 16000 nM

IC50 [1]: 102 nM
IC50 (PC-3): 120 nM
IC50 (HepG2 [4]): 110 nM
IC50 [6]: 1090 nM
IC50 (A549): 130 nM
IC50 (DU-145): 430 nM
SMILES: COc1cc(-c2nc(-c3ccc(-c4nc(-c5nnc(-c6ccncc6)o5)c[nH]4)cc3)no2)cc(OC)c1OC
Activity (HepG2 [9]): 31.16%
Activity (HepG2 [10]): 19.22%
Activity (HepG2 [11]): 0.71%
viability at […] (HepG2 [12]): 65.4%
Activity (HepG2 [13]): 35.02%
Activity (HepG2 [14]): 21.78%
Activity (HepG2 [15]): 47.32%
selectivity ratio [2]: 117
Activity (HepG2 [16]): 0.456%
Activity (HepG2 [17]): 37.51%
selectivity ratio [3]: 32.5
Activity (HepG2 [18]): 27.92%
viability at 0.44 µM (HepG2 [19]): 53.3%
Activity (HepG2 [20]): 11.32%
Activity (HepG2 [21]): 6.72%
Activity (HepG2 [22]): 18.23%
Activity (HepG2 [23]): 36.01%
Activity (HepG2 [24]): 0.14%
Activity (HepG2 [25]): 34.03%
selectivity ratio [5]: 127
Activity (HepG2 [26]): 23.99%
selectivity ratio [7]: 108
viability at 0.11 µM (HepG2 [27]): 79.6%
Activity (HepG2 [28]): 0.563%
Activity (HepG2 [29]): 38.98%
Activity (HepG2 [30]): 8.96%
IC50 at 48 h [8]: > 14000 nM
Activity (HepG2 [31]): 12.33%
Activity (HepG2 [32]): 41.32%
